Converted amounts (≈) assume the structure as drawn. Each block holds one compound with its values, some of them ahead of it. The source made the active and inactive calls. No cut-off for these calls is given here.
Columns and labels:
Candida albicans [1] = assay: Antifungal activity against Candida albicans ATCC 10231 assessed as growth inhibition at 1 mg/mL after 48 hrs by agar-cup diffusion method; type: functional; conditions: ATCC 10231, 48 h, read-out: DIZ
Procedure, shortened: (§1)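 Agar-cup diffusion: 1 mL of 6 h broth culture seeded per 100 mL molten sterile agar at 45 °C and poured into plates. 8 mm cups cut, each filled with 0.1 mL of 1 mg/mL test solution. Incubated 37 °C for 24 h, 48 h for C. albicans. DMSO control per organism. Inhibition zone diameter in mm, mean of three measurements.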

Escherichia coli [2] = assay: Antibacterial activity against Escherichia coli ATCC 25922 assessed as growth inhibition at 1 mg/mL after 24 hrs by agar-cup diffusion method; type: functional; conditions: ATCC 25922, 24 h, read-out: DIZ; procedure, shortened: as §1
Bacillus spizizenii [3] = assay: Antibacterial activity against Bacillus subtilis ATCC 6633 assessed as growth inhibition at 1 mg/mL after 24 hrs by agar-cup diffusion method; type: functional; conditions: ATCC 6633, 24 h, read-out: DIZ; procedure, shortened: as §1
Aspergillus niger = assay: Antifungal activity against Aspergillus niger assessed as growth inhibition at 1 mg/mL after 24 hrs by agar-cup diffusion method; type: functional, organism-based; procedure, shortened: as §1
Candida albicans [4] = assay: Fungicidal activity against Candida albicans ATCC 10231 after 18 hrs; type: functional; conditions: ATCC 10231, 18 h
Procedure, shortened: (§2)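 Continuation of the broth-dilution MIC test. A loopful from each tube without visible growth spread on a quarter of a Mueller-Hinton agar plate and incubated 18 h. Lowest concentration giving no growth on subculture taken as the MBC.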

Candida albicans [5] = assay: Antifungal activity against Candida albicans ATCC 10231 assessed as growth inhibition after 48 hrs by two-fold serial dilution assay; type: functional; conditions: ATCC 10231, 48 h
Procedure, shortened: (§3)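 Twofold serial broth dilution run on compounds giving inhibition zones of 13 mm or more. Organisms pre-grown in suitable broth at 37 °C, 24 h for bacteria and 48 h for fungi. Dilution series 200, 100, 50, 25, 12.5, 6.25. Each 5 mL tube inoculated with 0.1 mL and incubated 37 °C for 48 h. Tubes scored for presence or absence of growth.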

Pseudomonas aeruginosa [6] = assay: Bactericidal activity against Pseudomonas aeruginosa ATCC 27853 after 18 hrs; type: functional; conditions: ATCC 27853, 18 h; procedure, shortened: as §2
Pseudomonas aeruginosa [7] = assay: Antibacterial activity against Pseudomonas aeruginosa ATCC 27853 assessed as growth inhibition after 48 hrs by two-fold serial dilution assay; type: functional; conditions: ATCC 27853, 48 h; procedure, shortened: as §3
Escherichia coli [8] = assay: Bactericidal activity against Escherichia coli ATCC 25922 after 18 hrs; type: functional; conditions: ATCC 25922, 18 h; procedure, shortened: as §2
Escherichia coli [9] = assay: Antibacterial activity against Escherichia coli ATCC 25922 assessed as growth inhibition after 48 hrs by two-fold serial dilution assay; type: functional; conditions: ATCC 25922, 48 h; procedure, shortened: as §3
Bacillus spizizenii [10] = assay: Bactericidal activity against Bacillus subtilis ATCC 6633 after 18 hrs; type: functional; conditions: ATCC 6633, 18 h; procedure, shortened: as §2
Bacillus spizizenii [11] = assay: Antibacterial activity against Bacillus subtilis ATCC 6633 assessed as growth inhibition after 48 hrs by two-fold serial dilution assay; type: functional; conditions: ATCC 6633, 48 h; procedure, shortened: as §3
Staphylococcus aureus [12] = assay: Bactericidal activity against Staphylococcus aureus ATCC 6538 after 18 hrs; type: functional; conditions: ATCC 6538, 18 h; procedure, shortened: as §2
Staphylococcus aureus [13] = assay: Antibacterial activity against Staphylococcus aureus ATCC 6538 assessed as growth inhibition after 48 hrs by two-fold serial dilution assay; type: functional; conditions: ATCC 6538, 48 h; procedure, shortened: as §3
Staphylococcus aureus [14] = assay: Antibacterial activity against Staphylococcus aureus ATCC 6538 assessed as growth inhibition at 1 mg/mL after 24 hrs by agar-cup diffusion method; type: functional; conditions: ATCC 6538, 24 h, read-out: DIZ; procedure, shortened: as §1
Pseudomonas aeruginosa [15] = assay: Antibacterial activity against Pseudomonas aeruginosa ATCC 27853 assessed as growth inhibition at 1 mg/mL after 24 hrs by agar-cup diffusion method; type: functional; conditions: ATCC 27853, 24 h, read-out: DIZ; procedure, shortened: as §1
U-251 = assay: Cytotoxicity against human U251 cells assessed as growth inhibition at 10 uM after 48 hrs by SRB assay; type: functional; conditions: U-251, 48 h, read-out: GI
Procedure, shortened: (§4)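 NCI-60 one-dose primary screen run by the NCI Drug Evaluation Branch across the full 60-line panel. Single high-dose treatment with 48 h continuous drug exposure. Cell growth estimated by sulforhodamine B protein staining. Results given as percent growth of treated cells and expressed as percentage growth inhibition.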

SNB-75 = assay: Cytotoxicity against human SNB75 cells assessed as growth inhibition at 10 uM after 48 hrs by SRB assay; type: functional; conditions: SNB-75, 48 h, read-out: GI; procedure, shortened: as §4
SF-268 = assay: Cytotoxicity against human SF268 cells assessed as growth inhibition at 10 uM after 48 hrs by SRB assay; type: functional; conditions: SF-268, 48 h, read-out: GI; procedure, shortened: as §4
PC-3 = assay: Cytotoxicity against human PC3 cells assessed as growth inhibition at 10 uM after 48 hrs by SRB assay; type: functional; conditions: PC-3, 48 h, read-out: GI; procedure, shortened: as §4
UACC-62 = assay: Cytotoxicity against human UACC62 cells assessed as growth inhibition at 10 uM after 48 hrs by SRB assay; type: functional; conditions: UACC-62, 48 h, read-out: GI; procedure, shortened: as §4
SK-MEL-5 = assay: Cytotoxicity against human SK-MEL-5 cells assessed as growth inhibition at 10 uM after 48 hrs by SRB assay; type: functional; conditions: SK-MEL-5, 48 h, read-out: GI; procedure, shortened: as §4
SK-MEL-2 = assay: Cytotoxicity against human SK-MEL-2 cells assessed as growth inhibition at 10 uM after 48 hrs by SRB assay; type: functional; conditions: SK-MEL-2, 48 h, read-out: GI; procedure, shortened: as §4
LOX IMVI = assay: Cytotoxicity against human LOXIMVI cells assessed as growth inhibition at 10 uM after 48 hrs by SRB assay; type: functional; conditions: read-out: GI; procedure, shortened: as §4
[16] = Cytotoxicity against human UO31 cells assessed as growth inhibition at 10 uM after 48 hrs by SRB assay; type: functional; conditions: UO-31, 48 h, read-out: GI; procedure, shortened: as §4
SN12C = assay: Cytotoxicity against human SN12C cells assessed as growth inhibition at 10 uM after 48 hrs by SRB assay; type: functional; conditions: read-out: GI; procedure, shortened: as §4
A498 = assay: Cytotoxicity against human A498 cells assessed as growth inhibition at 10 uM after 48 hrs by SRB assay; type: functional; conditions: A498, 48 h, read-out: GI; procedure, shortened: as §4
SR = assay: Cytotoxicity against human SR cells assessed as growth inhibition at 10 uM after 48 hrs by SRB assay; type: functional; conditions: read-out: GI; procedure, shortened: as §4
RPMI-8226 = assay: Cytotoxicity against human RPMI8226 cells assessed as growth inhibition at 10 uM after 48 hrs by SRB assay; type: functional; conditions: RPMI-8226, 48 h, read-out: GI; procedure, shortened: as §4
MOLT-4 = assay: Cytotoxicity against human MOLT4 cells assessed as growth inhibition at 10 uM after 48 hrs by SRB assay; type: functional; conditions: MOLT-4, 48 h, read-out: GI; procedure, shortened: as §4
K562 = assay: Cytotoxicity against human K562 cells assessed as growth inhibition at 10 uM after 48 hrs by SRB assay; type: functional; conditions: K562, 48 h, read-out: GI; procedure, shortened: as §4
CCRF-CEM = assay: Cytotoxicity against human CCRF-CEM cells assessed as growth inhibition at 10 uM after 48 hrs by SRB assay; type: functional; conditions: read-out: GI; procedure, shortened: as §4
IGROV-1 = assay: Cytotoxicity against human IGROV1 cells assessed as growth inhibition at 10 uM after 48 hrs by SRB assay; type: functional; conditions: IGROV-1, 48 h, read-out: GI; procedure, shortened: as §4
T47D = assay: Cytotoxicity against human T47D cells assessed as growth inhibition at 10 uM after 48 hrs by SRB assay; type: functional; conditions: read-out: GI; procedure, shortened: as §4
MDA-MB-468 = assay: Cytotoxicity against human MDA-MB-468 cells assessed as growth inhibition at 10 uM after 48 hrs by SRB assay; type: functional; conditions: MDA-MB-468, 48 h, read-out: GI; procedure, shortened: as §4
[17] = Cytotoxicity against human NCI-ADR-RES cells assessed as growth inhibition at 10 uM after 48 hrs by SRB assay; type: functional; conditions: read-out: GI; procedure, shortened: as §4
MCF7 = assay: Cytotoxicity against human MCF7 cells assessed as growth inhibition at 10 uM after 48 hrs by SRB assay; type: functional; conditions: MCF7, 48 h, read-out: GI; procedure, shortened: as §4
[18] = Cytotoxicity against human Hs578T cells assessed as growth inhibition at 10 uM after 48 hrs by SRB assay; type: functional; conditions: Hs-578T, read-out: GI; procedure, shortened: as §4
SW-620 = assay: Cytotoxicity against human SW620 cells assessed as growth inhibition at 10 uM after 48 hrs by SRB assay; type: functional; conditions: SW-620, 48 h, read-out: GI; procedure, shortened: as §4
HT-29 = assay: Cytotoxicity against human HT-29 cells assessed as growth inhibition at 10 uM after 48 hrs by SRB assay; type: functional; conditions: HT-29, 48 h, read-out: GI; procedure, shortened: as §4
HCT-15 = assay: Cytotoxicity against human HCT15 cells assessed as growth inhibition at 10 uM after 48 hrs by SRB assay; type: functional; conditions: HCT-15, 48 h, read-out: GI; procedure, shortened: as §4
HCT-116 = assay: Cytotoxicity against human HCT116 cells assessed as growth inhibition at 10 uM after 48 hrs by SRB assay; type: functional; conditions: HCT-116, 48 h, read-out: GI; procedure, shortened: as §4
HCC 2998 = assay: Cytotoxicity against human HCC2998 cells assessed as growth inhibition at 10 uM after 48 hrs by SRB assay; type: functional; conditions: HCC 2998, 48 h, read-out: GI; procedure, shortened: as §4
NCI-H522 = assay: Cytotoxicity against human NCI-H522 cells assessed as growth inhibition at 10 uM after 48 hrs by SRB assay; type: functional; conditions: NCI-H522, 48 h, read-out: GI; procedure, shortened: as §4
NCI-H322M = assay: Cytotoxicity against human NCI-H322M cells assessed as growth inhibition at 10 uM after 48 hrs by SRB assay; type: functional; conditions: read-out: GI; procedure, shortened: as §4
NCI-H226 = assay: Cytotoxicity against human NCI-H226 cells assessed as growth inhibition at 10 uM after 48 hrs by SRB assay; type: functional; conditions: NCI-H226, 48 h, read-out: GI; procedure, shortened: as §4
HOP-92 = assay: Cytotoxicity against human HOP92 cells assessed as growth inhibition at 10 uM after 48 hrs by SRB assay; type: functional; conditions: HOP-92, 48 h, read-out: GI; procedure, shortened: as §4

MIC (Candida albicans [5]): 25 mg/L (≈ 73.7 µM)
MIC (Pseudomonas aeruginosa [7]): 100 mg/L (≈ 295 µM)
MIC (Escherichia coli [9]): 25 mg/L (≈ 73.7 µM)
MIC (Bacillus spizizenii [11]): 25 mg/L (≈ 73.7 µM)
MIC (Staphylococcus aureus [13]): 12.5 mg/L (≈ 36.8 µM)
SMILES: CCOC(=O)c1sc(NC(=S)Nc2ccc(F)cc2)nc1C
zone of inhibition at 1000 µg/mL (Candida albicans [1]): > 13 mm
zone of inhibition at 1000 µg/mL (Escherichia coli [2]): > 13 mm
zone of inhibition at 1000 µg/mL (Bacillus spizizenii [3]): > 13 mm
growth inhibition (GI) (Aspergillus niger): inactive
MFC (Candida albicans [4]): 50 mg/L (≈ 147 µM)
MBC (Pseudomonas aeruginosa [6]): 100 mg/L (≈ 295 µM)
MBC (Escherichia coli [8]): 25 mg/L (≈ 73.7 µM)
MBC (Bacillus spizizenii [10]): 25 mg/L (≈ 73.7 µM)
MBC (Staphylococcus aureus [12]): 12.5 mg/L (≈ 36.8 µM)
zone of inhibition at 1000 µg/mL (Staphylococcus aureus [14]): > 13 mm
zone of inhibition at 1000 µg/mL (Pseudomonas aeruginosa [15]): > 13 mm

SMILES: Cc1nc(N)sc1C(=O)NCCO
inhibition of growth at 10 µM (U-251): < 10%
inhibition of growth at 10 µM (SNB-75): < 10%
inhibition of growth at 10 µM (SF-268): 2.48%
inhibition of growth at 10 µM (PC-3): < 10%
inhibition of growth at 10 µM (UACC-62): 7.33%
inhibition of growth at 10 µM (SK-MEL-5): < 10%
inhibition of growth at 10 µM (SK-MEL-2): 87.4%
inhibition of growth at 10 µM (LOX IMVI): < 10%
inhibition of growth at 10 µM [16]: 20%
inhibition of growth at 10 µM (SN12C): < 10%
inhibition of growth at 10 µM (A498): < 10%
inhibition of growth at 10 µM (SR): < 10%
inhibition of growth at 10 µM (RPMI-8226): < 10%
inhibition of growth at 10 µM (MOLT-4): < 10%
inhibition of growth at 10 µM (K562): < 10%
inhibition of growth at 10 µM (CCRF-CEM): 40%
inhibition of growth at 10 µM (IGROV-1): < 10%
inhibition of growth at 10 µM (T47D): < 10%
inhibition of growth at 10 µM (MDA-MB-468): 3.17%
inhibition of growth at 10 µM [17]: < 10%
inhibition of growth at 10 µM (MCF7): 2.13%
inhibition of growth at 10 µM [18]: < 10%
inhibition of growth at 10 µM (SW-620): < 10%
inhibition of growth at 10 µM (HT-29): < 10%
inhibition of growth at 10 µM (HCT-15): < 10%
inhibition of growth at 10 µM (HCT-116): 2.49%
inhibition of growth at 10 µM (HCC 2998): < 10%
inhibition of growth at 10 µM (NCI-H522): 65.4%
inhibition of growth at 10 µM (NCI-H322M): < 10%
inhibition of growth at 10 µM (NCI-H226): 3.91%
inhibition of growth at 10 µM (HOP-92): 82.1%
